Key:
[1] = biological target: Muscarinic acetylcholine receptor (Rattus norvegicus) (UniProt P08482+P08483+P08485+P08911+P10980); test: Binding affinity towards Muscarinic acetylcholine receptor at 1.0 uM concentration; type: protein assay
[2] = biological target: Adrenergic receptor alpha-2 (Rattus norvegicus) (UniProt P22086+P19328+P22909); test: Binding affinity towards alpha-2 adrenergic receptor at 1.0 uM concentration; type: protein assay
[3] = species on record: Mus musculus; test: Gross behavioral effects ascertained in mice; W indicates weak stimulant or depressant activity of little significance.; type: functional, organism-based
Procedure, shortened: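 Male Swiss Webster mice, 18–24 g, three per dose, given ip doses of 1, 3, 10, 30, 100 and 300 mg/kg. Observed for gross behavior and held for 4 days. Scored as weak (W), stimulant (S), depressant (D) or convulsant (C).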

[4] = species on record: Rattus norvegicus; test: Inhibition of GABA uptake at 1 uM concentration.; type: functional
[5] = biological target: D(1A) dopamine receptor (Rattus norvegicus) (UniProt P18901); test: Binding affinity towards Dopamine receptor D1 at 1.0 uM concentration
Chain of D(1A) dopamine receptor (Rattus norvegicus) (P18901 whole entry): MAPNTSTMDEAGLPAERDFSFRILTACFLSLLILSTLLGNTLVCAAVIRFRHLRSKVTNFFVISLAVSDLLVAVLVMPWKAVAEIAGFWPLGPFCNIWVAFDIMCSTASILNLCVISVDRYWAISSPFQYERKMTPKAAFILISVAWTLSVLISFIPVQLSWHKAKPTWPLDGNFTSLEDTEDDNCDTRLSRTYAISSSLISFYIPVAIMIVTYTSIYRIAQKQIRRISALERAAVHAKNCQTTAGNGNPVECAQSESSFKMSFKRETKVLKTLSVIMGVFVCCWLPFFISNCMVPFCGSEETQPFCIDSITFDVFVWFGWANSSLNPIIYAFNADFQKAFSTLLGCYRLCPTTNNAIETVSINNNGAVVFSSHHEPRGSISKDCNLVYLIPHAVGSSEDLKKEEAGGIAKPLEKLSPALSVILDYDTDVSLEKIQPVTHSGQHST
Procedure, shortened: (§1)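 Rat brain crude synaptic membranes in 20 mM NaHEPES pH 7.5. Ligands: α1 cortex […] 0.4 nM, nonspecific with (-)-NE 100 μM, 30 min at 25 °C. […] D2 striatum [3H]spiperone 0.05 nM with (+)-butaclamol 1 μM, 45 min at 37 °C. S1 cortex [3H]5-HT 1 nM plus glutathione and MgCl2, with 5-HT 10 μM, 20 min at 37 °C. […] Samples filtered on GF/B and counted.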

[6] = biological target: D(2) dopamine receptor (Rattus norvegicus) (UniProt P61169); test: Binding affinity towards dopamine receptor D2 at 1.0 uM concentration; procedure, shortened: as §1
Chain of D(2) dopamine receptor (Rattus norvegicus) (P61169 whole entry): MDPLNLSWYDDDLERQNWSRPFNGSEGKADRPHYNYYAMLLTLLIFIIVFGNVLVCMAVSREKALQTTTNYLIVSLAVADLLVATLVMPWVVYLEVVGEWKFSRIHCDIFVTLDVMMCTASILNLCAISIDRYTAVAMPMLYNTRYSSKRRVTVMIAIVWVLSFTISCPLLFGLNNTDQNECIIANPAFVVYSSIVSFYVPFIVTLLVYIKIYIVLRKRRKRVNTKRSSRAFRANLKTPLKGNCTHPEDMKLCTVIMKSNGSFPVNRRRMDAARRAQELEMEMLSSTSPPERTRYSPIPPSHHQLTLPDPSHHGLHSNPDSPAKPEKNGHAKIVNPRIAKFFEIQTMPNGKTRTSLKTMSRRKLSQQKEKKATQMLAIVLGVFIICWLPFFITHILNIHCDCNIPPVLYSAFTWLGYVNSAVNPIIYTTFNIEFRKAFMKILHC

[7] = biological target: D(2) dopamine receptor (Rattus norvegicus, UniProt P61169); test: Binding affinity towards Dopamine receptor D2
Chain of D(2) dopamine receptor (P61169 whole entry): as above

[8] = biological target: T1, Adrenergic receptor alpha-1 (Rattus norvegicus, UniProt P15823+P23944+P43140); test: Binding affinity towards alpha-1 adrenergic receptor; type: protein assay
T1 sequence (P15823 whole entry): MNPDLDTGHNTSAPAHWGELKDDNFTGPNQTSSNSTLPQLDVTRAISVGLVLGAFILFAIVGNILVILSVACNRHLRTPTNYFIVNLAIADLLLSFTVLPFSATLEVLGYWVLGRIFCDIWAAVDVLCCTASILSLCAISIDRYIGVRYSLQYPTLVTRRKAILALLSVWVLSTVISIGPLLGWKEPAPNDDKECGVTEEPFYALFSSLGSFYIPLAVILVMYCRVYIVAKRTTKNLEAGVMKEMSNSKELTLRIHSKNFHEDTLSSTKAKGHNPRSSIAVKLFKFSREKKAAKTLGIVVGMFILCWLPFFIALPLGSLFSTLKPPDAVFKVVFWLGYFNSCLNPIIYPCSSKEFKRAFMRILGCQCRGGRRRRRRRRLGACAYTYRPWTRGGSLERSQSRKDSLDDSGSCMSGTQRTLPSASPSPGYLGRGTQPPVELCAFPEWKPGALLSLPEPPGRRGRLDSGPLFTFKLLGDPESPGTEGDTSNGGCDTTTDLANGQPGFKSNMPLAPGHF
T1 sequence (P23944 whole entry): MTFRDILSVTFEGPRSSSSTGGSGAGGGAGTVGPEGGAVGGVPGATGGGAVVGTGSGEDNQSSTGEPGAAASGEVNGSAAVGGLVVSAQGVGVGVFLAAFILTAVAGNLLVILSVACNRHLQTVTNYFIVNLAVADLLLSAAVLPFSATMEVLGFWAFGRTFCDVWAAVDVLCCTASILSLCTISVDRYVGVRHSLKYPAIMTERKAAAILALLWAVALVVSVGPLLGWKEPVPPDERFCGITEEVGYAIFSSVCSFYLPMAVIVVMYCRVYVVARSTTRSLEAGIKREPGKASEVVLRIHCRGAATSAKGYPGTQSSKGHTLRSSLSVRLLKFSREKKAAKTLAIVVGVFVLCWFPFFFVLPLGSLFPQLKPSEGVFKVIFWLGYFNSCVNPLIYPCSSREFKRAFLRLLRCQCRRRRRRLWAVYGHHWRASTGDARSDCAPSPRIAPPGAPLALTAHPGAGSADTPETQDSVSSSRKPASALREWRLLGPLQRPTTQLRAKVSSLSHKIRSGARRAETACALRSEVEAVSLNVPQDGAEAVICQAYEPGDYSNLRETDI
T1 sequence (P43140 whole entry): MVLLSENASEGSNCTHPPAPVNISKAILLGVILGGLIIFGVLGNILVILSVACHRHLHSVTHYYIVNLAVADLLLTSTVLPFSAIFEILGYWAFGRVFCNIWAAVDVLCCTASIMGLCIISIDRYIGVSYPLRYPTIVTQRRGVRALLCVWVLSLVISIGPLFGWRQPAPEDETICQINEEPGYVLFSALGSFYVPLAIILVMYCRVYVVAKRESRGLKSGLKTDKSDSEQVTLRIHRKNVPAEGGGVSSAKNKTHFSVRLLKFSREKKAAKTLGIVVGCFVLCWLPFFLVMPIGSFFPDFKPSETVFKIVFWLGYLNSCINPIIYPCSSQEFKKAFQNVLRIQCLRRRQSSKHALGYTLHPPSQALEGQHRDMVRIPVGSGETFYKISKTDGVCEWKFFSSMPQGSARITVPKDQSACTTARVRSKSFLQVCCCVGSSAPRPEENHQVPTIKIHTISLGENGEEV

[9] = biological target: T2, Adrenergic receptor alpha-2 (Rattus norvegicus, UniProt P22086+P19328+P22909); test: Binding affinity towards alpha-2 adrenergic receptor; type: protein assay
T2 sequence (P22086 whole entry): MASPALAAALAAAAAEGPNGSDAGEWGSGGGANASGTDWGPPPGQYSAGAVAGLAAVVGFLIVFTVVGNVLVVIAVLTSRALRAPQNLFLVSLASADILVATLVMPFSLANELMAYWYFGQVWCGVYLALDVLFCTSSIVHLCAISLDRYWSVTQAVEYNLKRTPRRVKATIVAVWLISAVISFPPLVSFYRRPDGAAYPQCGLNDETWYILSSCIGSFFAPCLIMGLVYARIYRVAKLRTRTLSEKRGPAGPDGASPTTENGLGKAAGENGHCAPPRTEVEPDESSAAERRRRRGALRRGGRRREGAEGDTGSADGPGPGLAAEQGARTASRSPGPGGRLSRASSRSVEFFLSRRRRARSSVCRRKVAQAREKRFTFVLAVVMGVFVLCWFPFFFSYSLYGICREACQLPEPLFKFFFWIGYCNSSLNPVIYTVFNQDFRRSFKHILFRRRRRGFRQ
T2 sequence (P19328 whole entry): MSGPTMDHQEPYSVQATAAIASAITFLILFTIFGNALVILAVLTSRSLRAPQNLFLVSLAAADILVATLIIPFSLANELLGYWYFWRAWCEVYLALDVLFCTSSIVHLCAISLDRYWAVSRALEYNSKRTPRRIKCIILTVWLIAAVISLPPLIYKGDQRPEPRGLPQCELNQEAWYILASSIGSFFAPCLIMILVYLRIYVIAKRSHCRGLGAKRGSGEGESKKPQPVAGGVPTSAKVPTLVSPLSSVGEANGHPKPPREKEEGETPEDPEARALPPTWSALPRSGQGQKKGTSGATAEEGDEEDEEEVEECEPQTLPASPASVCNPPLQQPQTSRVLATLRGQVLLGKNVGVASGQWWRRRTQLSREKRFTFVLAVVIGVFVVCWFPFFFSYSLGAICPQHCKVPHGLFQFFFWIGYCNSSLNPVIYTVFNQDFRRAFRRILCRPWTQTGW
T2 sequence (P22909 whole entry): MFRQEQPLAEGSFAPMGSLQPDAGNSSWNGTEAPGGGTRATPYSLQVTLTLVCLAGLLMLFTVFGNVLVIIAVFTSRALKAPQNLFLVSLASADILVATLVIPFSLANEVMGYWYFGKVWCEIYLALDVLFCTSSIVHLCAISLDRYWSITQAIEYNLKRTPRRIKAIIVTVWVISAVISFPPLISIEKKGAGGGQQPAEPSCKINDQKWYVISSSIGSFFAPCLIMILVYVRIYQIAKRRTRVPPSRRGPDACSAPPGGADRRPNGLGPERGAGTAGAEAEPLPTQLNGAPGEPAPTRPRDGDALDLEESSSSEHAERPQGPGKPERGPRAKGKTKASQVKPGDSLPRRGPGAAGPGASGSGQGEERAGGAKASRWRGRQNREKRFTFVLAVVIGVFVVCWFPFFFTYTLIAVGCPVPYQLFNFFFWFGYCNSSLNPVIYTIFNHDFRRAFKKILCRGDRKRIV

[10] = species on record: Mus musculus; test: Antagonism of tetrabenazine (TBZ)-induced depression measured in mice by motor activity; type: functional
Procedure, shortened: (§2)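 Nonfasted male Swiss Webster mice, 18–24 g, ten per dose level and in saline controls. Test compound given ip 30 min before tetrabenazine 32 mg/kg ip; dose expressed as free base. Motor activity and ptosis scored. Control response ≤90% corrected by Abbott's formula.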

[11] = biological target: Serotonin 1 (5-HT1) receptor (Rattus norvegicus, UniProt P28564+P30940+P19327+P28565); test: Binding affinity towards serotonin S1 receptor; type: protein assay; procedure, shortened: as §1
[12] = species on record: Mus musculus; test: Antagonism of tetrabenazine (TBZ)-induced depression in mice measured for ptosis; type: functional; procedure, shortened: as §2

**Q.** `Clc1ccccc1[C@@H]1CN2CCC[C@@H]2c2ccccc21` (stereo in doubt; 24b) was tested. Which inhibition [1] did it give?
**A.** 6%

**Q.** What about the inhibition [2] of the same molecule?
**A.** 12%

**Q.** And the behavior [3]?
**A.** Partial stimulant

**Q.** What about the inhibition [4] of the same molecule?
**A.** 16%

**Q.** `CSc1ccc([C@@H]2CN3CCC[C@@H]3c3ccccc32)cc1` (stereo in doubt; 48b) was tested. Which inhibition [5] did it give?
**A.** 24%

**Q.** What about the inhibition [6] of the same molecule?
**A.** 4%

**Q.** And the inhibition [4]?
**A.** 10%

**Q.** For `c1ccc([C@@H]2CN3CCC[C@@H]3c3ccccc32)cc1` (stereo in doubt; 7b), which Ki [7] is on record?
**A.** 875 nM

**Q.** What about the Ki [8] of the same molecule?
**A.** 172 nM

**Q.** What about the Ki [9] of the same molecule?
**A.** 750 nM

**Q.** And the ED50 [10]?
**A.** 0.34 mg/kg

**Q.** What about the Ki [11] of the same molecule?
**A.** > 10000 nM

**Q.** And the ED50 [12]?
**A.** 0.07 mg/kg

**Q.** For `FC(F)(F)c1cccc([C@@H]2CN3CCC[C@@H]3c3ccccc32)c1` (stereo in doubt; 37b), which inhibition [5] is on record?
**A.** 17%

**Q.** What about the inhibition [1] of the same molecule?
**A.** 1%

**Q.** What about the inhibition [2] of the same molecule?
**A.** 7%

**Q.** What about the behavior [3] of the same molecule?
**A.** Partial stimulant

**Q.** What about the inhibition [4] of the same molecule?
**A.** 16%

**Q.** Which Ki [7] does the source give for `CN(C)CCCN1c2ccccc2CCc2ccc(Cl)cc21` [CLOMIPRAMINE] here?
**A.** 56 nM

**Q.** What about the Ki [9] of the same molecule?
**A.** 51 nM

**Q.** What about the Ki [11] of the same molecule?
**A.** 5000 nM

Source: ChEMBL document CHEMBL1123812, “Pyrroloisoquinoline antidepressants. 2. In-depth exploration of structure-activity relationships” (J Med Chem, 1987)
